How the values were obtained:
Format in all cases: functional, cell-based
MCF7 = assay: Cytotoxicity against human MCF7 cells by MTT assay
Procedure, shortened: (§1)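 MTT viability read-out on five human cancer lines tested in parallel: breast MCF-7, hepatocellular SMMC-7721, myeloid leukemia HL-60, colon SW480 and lung A-549. IC50 derived by the Reed and Muench method.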

SW480 = assay: Cytotoxicity against human SW480 cells by MTT assay; procedure, shortened: as §1
HL-60 = assay: Cytotoxicity against human HL60 cells by MTT assay; procedure, shortened: as §1
A549 = assay: Cytotoxicity against human A549 cells by MTT assay; procedure, shortened: as §1
SMMC-7721 = assay: Cytotoxicity against human SMMC7721 cells by MTT assay; procedure, shortened: as §1

Measured: IC50

COC/C=C1\CN2[C@H]3C[C@@H]1[C@@H]1COC4=Nc5cc6c(c(O[C@@H]7O[C@H](CO)[C@@H](O)[C@H](O)[C@H]7O)c5[C@@]43C[C@@H]12)OCO6
> 40 µM: all assays above

COC/C=C1\C[N+]2([O-])[C@H]3C[C@@]45C(=Nc6cc7c(c(OC)c64)OCO7)OC[C@H]3[C@H]1C[C@@H]52
> 40 µM: all assays above

C/C=C1/CN2[C@H]3C[C@@H]1[C@@H]1COC4=Nc5c(cc(OC)c(OC)c5OC)[C@@]43C[C@@H]12
> 40 µM: all assays above

C/C=C1/CN2[C@H]3C[C@@H]1[C@@H]1COC4=Nc5c(OC)cc(OC)cc5[C@@]43C[C@@H]12
> 40 µM: all assays above

C/C=C1/C[N+]2([O-])CC[C@]34C=C(CO)[C@H]1C[C@@]32Nc1ccccc14 (stereo not given in full)
> 40 µM: all assays above

COc1cc(OC)c2c(c1)[C@@]13C[C@H]4[C@@H](COC1=N2)[C@H]1C[C@@H]3N4C/C1=C\CO
> 40 µM: all assays above

COc1c2c(cc3c1[C@@]14C[C@H]5[C@@H](COC1=N3)[C@H]1C[C@@H]4N5C/C1=C\CO)OCO2
> 40 µM: all assays above

C/C=C1/C[N+]2([O-])[C@H]3C[C@@]45C(=Nc6cc7c(c(OC)c64)OCO7)OC[C@H]3[C@H]1C[C@@H]52
> 40 µM: all assays above

— ChEMBL document CHEMBL1781886, “Monoterpenoid indole alkaloids from Gardneria ovata” (J Nat Prod, 2011)
